# Screening data (PubChem BioAssay)
# Most compounds without a hit are left out; they make up all but 4.6% or so of the library.
# GPR7 antag: human neuropeptides B/W receptor 1 antagonism | P48145 | inhibition, % at 4.4 µM | AID 1861 | actives 1.1% (n = 290,000) | GPR7-expressing cells, fluorescence antagonist assay; in the data active means inhibition above about 16%, passing the limit was not always enough;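 further: cells stimulated with the agonist NPW; 0% = agonist with vehicle and 100% = vehicle without agonist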
# OX1R antag-1: antagonists of human orexin 1 receptor (OX1R); O43613; OX1R-expressing cells, FRET antagonist read-out; inhibition, % at 6.6 µM; actives 1.8% (n = 330,000); AID 485270; in the data active means inhibition mostly above about 38%, no sharp cut-off; inactive means mostly below about 40%;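 further: 0% = agonist challenge alone and 100% = reference antagonist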
# Target sequence (O43613 whole entry, looked up): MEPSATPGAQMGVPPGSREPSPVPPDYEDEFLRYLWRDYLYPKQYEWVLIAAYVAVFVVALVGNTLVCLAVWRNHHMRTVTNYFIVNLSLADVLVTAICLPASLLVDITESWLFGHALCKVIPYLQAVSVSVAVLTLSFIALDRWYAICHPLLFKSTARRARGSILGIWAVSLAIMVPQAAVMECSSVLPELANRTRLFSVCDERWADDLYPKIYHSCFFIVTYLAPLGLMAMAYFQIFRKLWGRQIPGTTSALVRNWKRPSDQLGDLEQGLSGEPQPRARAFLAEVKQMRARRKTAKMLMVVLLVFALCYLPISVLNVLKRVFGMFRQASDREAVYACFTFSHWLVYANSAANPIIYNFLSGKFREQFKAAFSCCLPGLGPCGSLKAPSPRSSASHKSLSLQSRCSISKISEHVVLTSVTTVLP
# TAAR1 agonist: human TAAR1 agonism; actives 0.99% (n = 360,000); activation, % at 3 µM; AID 624467; CHO RD-HGA16 TAAR1, Fluo-8 calcium fluorescence; vehicle wells 0%, saturating PEA agonist 100%; Q96RJ0;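 active means activation above the mean activation of all test compounds in the run plus 3 SD, cut at about 38% in these data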
#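 Test system: RD-HGA16 (CHO) cells co-expressing Gα16 and hTAAR1 / Benchmarks: DMSO vehicle as 0%, PEA at EC100 as 100% / Repeats: no replicates (n 1) / Measure: % activation from peak over basal fluorescence ratio, DMSO-to-PEA scaled / Timing: 17-24 h plating, Fluo-8 75 min 37 °C, 30 min RT / Technique: kinetic Fluo-8 calcium fluorescence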
# CHO parental Ca: counter-screen: ATP calcium response change in parental CHO cells | parental CHO-K1, ATP-induced calcium, Fluo-8 fluorescence | inhibition, % at 5.6 µM | actives 0.63% (n = 330,000) | AID 463079;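 active means inhibition above that plate's mean sample inhibition plus 3 SD, cut at about 26% in these data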;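 further: 0% = ATP-challenged DMSO wells and 100% = DMSO wells without ATP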
#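 Test system: untransfected parental CHO cell line. Compound: one dose, 5.6 µM nominal. Detection: intracellular calcium via Fluo-8 no-wash fluorescent dye. Measure: % inhibition. Benchmarks: ATP-challenged DMSO wells low, unchallenged DMSO wells high.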
# TAAR1 antag: human TAAR1 antagonism. AID 624466. actives 1.5% (n = 360,000). inhibition, % at 3 µM. CHO RD-HGA16 TAAR1, Fluo-8 calcium fluorescence, antagonist. Q96RJ0;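 active means inhibition above a per-plate cutoff, the mean inhibition of test compounds on that plate plus 3 SD, cut at about 49% in these data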;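 further: 0% = DMSO plus EC80 beta-PEA response and 100% = DMSO alone without agonist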
#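 Material: CHO RD-HGA16 cells bearing hTAAR1; compound dosing: one-point dosing, 3 µM nominal final; schedule: dye loading 75 min at 37 °C, then 30 min room temperature; measured by: calcium fluorescence with Fluo-8; control set: vehicle and agonist controls; replication: n of 1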
# OX1R antag-2: human HCRTR1 antagonism | actives 0.43% (n = 330,000) | inhibition, % at 5 µM | CHO/OX1R cells, Fluo-8 calcium fluorescence, orexin A | AID 434989 | O43613;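 active means inhibition above its plate's threshold, mean inhibition of all tested compounds on the plate plus 3 SD, cut at about 37% in these data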;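 further: 0% = orexin A challenge wells and 100% = SB-334867-A antagonist wells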
# TAAR1 nonsel count: counter-screen for TAAR1 antagonists: nonselective antagonists; shares compounds with TAAR1 antag; inhibition, % at 3 µM; AID 651780; counterscreen cell line, calcium fluorescence, antagonist mode; actives 77% (n = 2,400); in the data active means inhibition above about 22%;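 further: CHO-Ga16 host cells stimulated with ATP at an EC80 level; 0% = agonist EC80 plus vehicle and 100% = vehicle without agonist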
# TAAR1 ant conf: confirmation of human TAAR1 antagonists; shares compounds with TAAR1 antag; TAAR1-expressing cells, fluorescence antagonist read-out; inhibition, % at 3 µM; actives 40% (n = 2,400); AID 651785; in the data active means inhibition above about 49%;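 further: CHO-Ga16 host cells challenged with agonist PEA near its EC80; 0% = agonist at EC80 plus vehicle and 100% = vehicle with no agonist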
# Ga16 ag counter: counter-screen for TAAR1 antagonists: nonselective Ga16 agonists; actives 18% (n = 2,400); activation, % at 3 µM; AID 651953; shares compounds with TAAR1 antag; Ga16-expressing cells, calcium fluorescence, agonist counterscreen; in the data active means activation above about 12%;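 further: 0% = vehicle wells and 100% = saturating stimulus response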
# TAAR1 ag counter: counter-screen for human TAAR1 antagonists: TAAR1 agonists; shares compounds with TAAR1 antag; hTAAR1 cell line, fluorescence activation, agonist mode; activation, % at 3 µM; actives 2% (n = 2,400); in the data active means activation above about 37%;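 further: CHO cells stably expressing TAAR1 with calcium dye readout; 0% = DMSO vehicle and 100% = full agonist response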
# Starred values were filed as active, the others as inactive; / = no result shown; ! = repeats disagree.
SMILES,GPR7 antag,OX1R antag-1,TAAR1 agonist,CHO parental Ca,TAAR1 antag,OX1R antag-2,TAAR1 nonsel count,TAAR1 ant conf,Ga16 ag counter,TAAR1 ag counter
O=C(N/N=C/C=C/c1ccccc1[N+](=O)[O-])c1cc(-c2ccccc2)n[nH]1,8,31,24,-10,60*,-4,24*,39,9,7
COc1cc(OC)cc(C(=O)Nc2nc(CC(=O)NCCc3ccccc3)cs2)c1,/,28,5,-40,33,-19,/,/,/,/
COc1ccc(C2CC(c3ccccc3)=NN2C(=O)COC(=O)CNC(=O)c2ccccc2)cc1 (centres undefined),-7,14,32,-26,67*,-13,43*,54*,22*,37
O=C(O)c1ccc2c(c1)C(=O)N([C@H](Cc1cccc3ccccc13)C(=O)O)C2=O,/,/,2,/,-6,/,/,/,/,/
CC(C)NC(=O)c1csc(COCCO)n1,/,/,2,/,-9,/,/,/,/,/
Oc1ccc(-c2csc(NCc3ccco3)n2)cc1,-9,21,-2,-13,104*,-19,-3,-2,0,-4
CCn1c(SCC(=O)Nc2cccc(NC(C)=O)c2)nnc1-c1ccco1,-6,9,1,-10,-25,-23,/,/,/,/
O=C(COC(=O)c1ccccc1[N+](=O)[O-])c1ccc2c(c1)OCO2,/,14,5,3,3,-10,/,/,/,/
CC(C)Oc1ccccc1/C=N/NC(=O)C1CC1,/,15,1,-5,104*,-13,6,-7,5,8
COc1ccc(C(CNC(=O)C(Cc2ccccc2)NC(N)=O)N(C)C)cc1 (centres undefined),-13,1,-4,-4,103*,-19,6,-2,1,2
CC(=O)c1c(C)[nH]c(C(=O)COC(=O)c2cc(C)oc2C)c1C,/,15,8,-5,16,18,/,/,/,/
Cc1ccc(NC(=O)c2cc(C(C)(C)C)nn2Cc2ccccc2)cc1,-20,12,6,-17,61*,-17,24*,42,5,1
O=C(CCSc1nc(-c2ccco2)cc(C(F)(F)F)n1)NCCc1ccccc1,-8,19,1,-4,-15,-44,/,/,/,/
CC(=O)c1ccc(NC(=O)N2CCCC(C(=O)c3ccc4c(c3)OCO4)C2)cc1 (centres undefined),-8,18,10,-8,49*,-33,22*,35,11,11
Nc1ccc(-c2nc3cc([N+](=O)[O-])ccc3o2)cc1,2,9,5,-6,55*,-22,20,19,3,-3
CCc1nc2ccc(C(=O)NCc3ccc4c(c3)OCO4)cn2c1N(C)CCC(C)C,/,/,5,/,67*,/,7,27,5,7
C/C(=N\Nc1ccc([N+](=O)[O-])cc1)c1cccc(N)c1,5,17,18,-7,17,-17,/,/,/,/
Nc1ncnc2c1ncn2[C@@H]1O[C@H](C(=O)N[C@@H](CCc2ccccc2)C(=O)O)[C@@H](O)[C@H]1O,/,/,1,/,-9,/,/,/,/,/
COc1ccc(-c2ccc(/C=N/N3C(=O)C4C5C=CC(C6CC56)C4C3=O)o2)c([N+](=O)[O-])c1 (centres undefined),5,16,17,-14,56*,1,31*,52*,10,10
N=c1c2c(ncn1CCN1CCOCC1)Oc1cc(O)ccc1C2c1ccccc1 (centres undefined),-9,12,18,-10,75*,-20,22*,40,8,10
COc1cccc(NC(=O)N2CCN(c3nc(-c4cccc(OC)c4)cs3)CC2)c1,-7,5,3,4,73*,-21,35*,43,7,1
C=CCN1C(c2ccc(Br)cc2)=CS/C1=C(\C#N)c1nnc(N2CCOCC2)n1-c1ccccc1,/,/,7,/,58*,/,24*,23,5,6
Cc1cc(N/C(=C\C(=O)c2ccccc2)c2ccccc2)ccc1Br,/,/,-1,/,-22,/,/,/,/,/
COc1ccc(/C=N/NC(=O)c2cccnc2)cc1COc1ccc([N+](=O)[O-])c(C)c1,14,13,16,-6,64*,-7,38*,53*,12*,11
CCN(CC)C(=O)c1cccc(-c2csc(C(C)(O)c3cccc(OC)c3)n2)c1 (centres undefined),/,/,13,/,78*,/,46*,59*,15*,15
SMILES,GPR7 antag,OX1R antag-1,TAAR1 agonist,CHO parental Ca,TAAR1 antag,OX1R antag-2,TAAR1 nonsel count,TAAR1 ant conf,Ga16 ag counter,TAAR1 ag counter
CC(C)c1ccc(CNc2ccc([N+](=O)[O-])cn2)cc1,-1,10,8,18,48,-8,/,/,/,/
COc1ccc(O)c(/C=N/NC(=S)Nc2cccc(S(=O)(=O)N(C)C)c2)c1,-2,28,25,14,68*,-2,50*,62*,19*,25
O=C(Nc1ccc(OCC(F)(F)C(F)F)c(C(F)(F)F)c1)c1ccccc1,-2,20,5,5,35,-7,/,/,/,/
NC(=O)c1nsc(C(=O)N(c2ccccc2F)C(C(=O)NCc2ccccc2)c2ccc(O)cc2)c1N (centres undefined),-9,5,14,0,78*,-2,36*,48,10,14
Cc1ccc(S(=O)(=O)N/N=C2/CCCCC2C2CCCCC2)cc1[N+](=O)[O-] (centres undefined),-10,13,-1,-7,1,-15,/,/,/,/
CCCCCCCCN,/,/,4,/,-2,/,/,/,/,/
CCOC(=O)[C@]12CCCC=C1N(Cc1ccc(Cl)cc1Cl)C(=O)[C@H](CC(=O)NCC1CCCCC1)C2,/,/,-2,/,-19,/,/,/,/,/
CCOC(=O)c1c(C)[nH]c(C)c1C(=O)CSc1nc2ccccc2c(=O)n1-c1ccccc1C,-8,26,14,-35,57*,-35,26*,47,7,14
Cc1ccc(C)c(N2CCN(C(=O)c3cc4c(C)nc5ccccc5c4o3)CC2)c1,5,36,5,-34,18,-67,/,/,/,/
